Test [1] deals with Renal cell. Description: Inhibitory activity against renal cell line. In kind it is functional, cell-based. Conditions: for IC50: Homo sapiens, Renal cell; for Log IC50: renal cell.
Test [2] deals with Breast carcinoma cell. Kind of test: Inhibitory activity against breast cell line. It counts as functional, cell-based. Conditions: for IC50: Homo sapiens, Breast carcinoma cell; for Log IC50: breast carcinoma cell.
The test system of test [3] is 3Y1 cell line. Kind of test: Cytotoxicity in 3Y1 cells. It counts as functional, Rattus norvegicus. On the set-up: unit not given here. A digest of the protocol:
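Rat normal fibroblast 3Y1 cells grown in Dulbecco's modified MEM with 10% fetal calf serum, 5% CO2, humidified. Exponentially growing cells exposed to compounds for 24 h. Relative cell number = cell number at 24 h per initial cell number at 0 h × 100; DNA content distribution read by laser scanning cytometry.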

In test [4] the test system is NCI-60 human tumor cell line panel (Homo sapiens). Kind of test: Mean concentration causing inhibition of cell growth in the NCI-60 human tumor cell line panel.
The test system of test [5] is Prostate cell. Kind of test: Inhibitory activity against prostate cell line. In kind it is functional, cell-based. Conditions: for IC50: Homo sapiens, Prostate cell.
Test [6] concerns non-small-cell lung cancer cell lines (Homo sapiens). Description: Inhibitory activity against non-small-cell lung cancer cell lines. The conditions noted are these: for IC50: Homo sapiens.
In test [7] the test system is CNS cell. Kind of test: Inhibitory activity against CNS cell line. It counts as functional, cell-based. The conditions noted are these: for IC50: Homo sapiens, CNS cell; for Log IC50: cns cell.
In test [8] the test system is Melanoma cell. Kind of test: Inhibitory activity against melanoma cell line. In kind it is functional, cell-based. Conditions: for IC50: Homo sapiens, Melanoma cell; for Log IC50: melanoma cell.
The test system of test [9] is Colon cell. Description: Inhibitory activity against Colon cell line. It counts as functional, cell-based. The conditions noted are these: for IC50: Homo sapiens, Colon cell; for Log IC50: colon cell.
Test [10] has as its system Panel leukemia (Carcinoma cell lines). Description: Inhibitory activity against leukemia cell line. In kind it is functional, cell-based. The conditions noted are these: for IC50: Homo sapiens, Panel leukemia (Carcinoma cell lines); for Log IC50: panel leukemia (carcinoma cell lines).
The subject of test [11] is NCI-60 human tumor cell line panel (Homo sapiens). Kind of test: Cytostatic effect in NCI-60 human tumor cell lines. Details: unit not given here.
In test [12] the test system is Ovarian carcinoma cell. Kind of test: Inhibitory activity against ovarian cell line. It counts as functional, cell-based. The conditions noted are these: for IC50: Homo sapiens, Ovarian carcinoma cell.

The source of these data is ChEMBL document CHEMBL1132918, “Synthesis and evaluation of tryprostatin B and demethoxyfumitremorgin C analogues” (J Med Chem, 2000).

One may read the IC50 as the concentration that inhibits the measured activity by half. Broadly, the GI50 is the concentration that inhibits growth by half. With `COc1cc([C@H]2c3[nH]c4ccccc4c3C[C@H]3C(=O)N4CCC[C@H]4C(=O)N23)cc(OC)c1OC`, the IC50 in [1] was 95.5 µM; in test [2] it was 97.7 µM; in test [5], 91.2 µM; in test [6], 70.8 µM; in test [7] it was 95.5 µM; in test [8] it was 93.3 µM. Also, the figures for the IC50 in test [9], in test [10] and in test [12] were 93.3 µM, 64.6 µM and 72.4 µM, respectively. In addition, the LC50 in test [3] was above -4. The compound also had a GI50 in [4] (Homo sapiens, NCI-60 panel) of 87.1 µM. In [11], this compound displayed a TGI above -4.

In the case of `COc1cc([C@@H]2c3[nH]c4ccccc4c3C[C@H]3C(=O)NCC(=O)N23)cc(OC)c1OC` (relative stereo), the IC50 is 13.8 µM in test [1]; 6.31 µM in [2]; 5.5 µM in test [5]; 7.59 µM in test [6]; 3.72 µM in test [7]; 6.76 µM in [8]. Besides, the IC50 in [9] is 4.37 µM; in test [10] it was 2.29 µM; in test [12], 5.89 µM. Moreover, in test [3], the LC50 is reported as -4.04. This compound had a GI50 in test [4] (Homo sapiens, NCI-60 panel) of 5.89 µM. This compound also had a TGI in test [11] of -4.26.

With `COc1cc([C@H]2c3[nH]c4ccccc4c3C[C@H]3C(=O)NCC(=O)N23)cc(OC)c1O` (relative stereo), the concentration for half-maximal inhibition (IC50) in test [1], in [2], in [5], in test [6], in [7] and in test [8] was above 100 µM in each case. The half-inhibitory concentration (IC50) in test [9], in [10] and in test [12] was above 100 µM each time. Besides, the LC50 in test [3] is above -4. In test [4] (Homo sapiens, NCI-60 panel), this compound had a GI50 above 100 µM. The compound further had a TGI in [11] above -4.

As to `COc1cc([C@H]2c3[nH]c4ccccc4c3C[C@H]3C(=O)NCC(=O)N23)cc(OC)c1OC` (relative stereo), the IC50 is 95.5 µM in test [1]; 93.3 µM in test [2]; above 100 µM in test [5]; above 100 µM in test [6]; above 100 µM in test [7]; above 100 µM in test [8]. The 50% inhibitory concentration (IC50) is above 100 µM in [9], 72.4 µM in test [10] and above 100 µM in [12]. This compound had an LC50 in [3] above -4. It took 95.5 µM to inhibit growth in test [4] (Homo sapiens, NCI-60 panel) by half (GI50). The same compound came in with a TGI in test [11] above -4.

As to `O=C1[C@@H]2CCCN2C(=O)[C@H](Cc2c[nH]c3ccccc23)N1C/C=C/c1ccccc1`, the IC50 is 35.5 µM in [1]; 27.5 µM in [2]; 39.8 µM in [5]; 32.4 µM in test [6]; 37.2 µM in test [7]; 43.7 µM in [8]. The IC50 in test [9] was 35.5 µM; in [10], 22.9 µM; in [12], 44.7 µM. This compound had an LC50 in test [3] of -4.01. The same compound had a GI50 in test [4] (Homo sapiens, NCI-60 panel) of 31.6 µM. The TGI in test [11] is -4.07.

`COc1cc(CN2C(=O)[C@@H]3CCCN3C(=O)[C@@H]2Cc2c[nH]c3ccccc23)cc(OC)c1OC`: the 50% inhibitory concentration (IC50) in [1] is 30.2 µM; in test [2], 33.9 µM; in test [5], 57.5 µM; in test [6] it was 42.7 µM; in test [7], 27.5 µM; in test [8] it was 28.8 µM. Moreover, the IC50 is 30.2 µM in test [9], 13.2 µM in test [10] and 40.7 µM in [12]. For the same compound, the LC50 in test [3] is given as -4.01. The compound further gave a GI50 in test [4] (Homo sapiens, NCI-60 panel) of 30.9 µM. In test [11], this compound registered a TGI of -4.04.

On to `CC(C)C[C@H]1c2[nH]c3ccccc3c2C[C@H]2C(=O)N3CCC[C@H]3C(=O)N21`, for which the IC50 in [1] was 74.1 µM; in [2], 63.1 µM; in [5], 83.2 µM; in test [6], 77.6 µM; in test [7], 83.2 µM; in test [8], 87.1 µM. For the same compound, the IC50 in test [9] was 67.6 µM; in [10], 36.3 µM; in test [12], 79.4 µM. Further, the LC50 in test [3] is on record as above -4. In addition, halving of growth in [4] (Homo sapiens, NCI-60 panel) (GI50) required 70.8 µM.

For `CC(C)C[C@@H]1c2[nH]c3ccccc3c2C[C@H]2C(=O)N3CCC[C@H]3C(=O)N12`, the IC50 in test [1] is 97.7 µM; in test [2], 87.1 µM; in test [5] it was above 100 µM; in [6], 93.3 µM; in test [7], 85.1 µM; in test [8], above 100 µM. Further, the IC50 in [9] was above 100 µM; in test [10], 77.6 µM; in test [12], above 100 µM. For the same compound, in test [3], the LC50 is on record as above -4. This compound gave a GI50 in test [4] (Homo sapiens, NCI-60 panel) of 93.3 µM. Also, the TGI in test [11] is above -4.

Regarding `COc1cc([C@@H]2c3[nH]c4ccccc4c3C[C@H]3C(=O)NCC(=O)N23)cc(OC)c1O` (relative stereo), the IC50 in test [1] was 55 µM; in test [2] it was 49 µM; in test [5], 70.8 µM; in test [6] it was 56.2 µM; in test [7] it was 38 µM; in test [8], 45.7 µM. The IC50 is 46.8 µM in [9], 38 µM in test [10] and 66.1 µM in test [12]. The compound further returned an LC50 in test [3] above -4. In test [4] (Homo sapiens, NCI-60 panel), this compound had a GI50 of 50.1 µM. Besides, the TGI in test [11] is recorded as -4.01.

As to `CC(C)=C[C@H]1c2[nH]c3ccccc3c2C[C@H]2C(=O)N3CCC[C@H]3C(=O)N21` (stereo in doubt; 3) [DEMETHOXYFUMITREMORGIN C], the “Log IC50” value is given as -4.61 in test [1], -4.43 in [2], -4.36 in test [7] and -4.32 in test [8]. The same compound returned an LC50 in test [3] above -4. The compound further showed a GI50 in test [4] of 43.7 µM. The IC50 in test [5] is 50.1 µM; in test [6], 52.5 µM; in test [9], 53.7 µM; in [10] it was 34.7 µM; in [12], 70.8 µM. Besides, in test [11], the TGI is -4.02.

As for `CC(C)=CCN1C(=O)[C@@H]2CCCN2C(=O)[C@@H]1Cc1c[nH]c2ccccc12` (stereo in doubt), the 50% inhibitory concentration (IC50) in test [1] is above 100 µM; in [2], 89.1 µM; in test [5], above 100 µM; in [6], 97.7 µM; in [7] it was above 100 µM; in [8], above 100 µM. In addition, the IC50 in test [9] is 95.5 µM; in test [10] it was 61.7 µM; in [12] it was above 100 µM. This compound also showed an LC50 in test [3] above -4. In addition, in test [4] (Homo sapiens, NCI-60 panel), growth was halved (GI50) at 85.1 µM. Also, in test [11], the TGI is -4.01.

In the case of `COc1cc([C@@H]2c3[nH]c4ccccc4c3C[C@H]3C(=O)N4CCC[C@H]4C(=O)N23)cc(OC)c1OC`, the IC50 in [1] is 77.6 µM; in test [2], 46.8 µM; in test [5], 72.4 µM; in [6] it was 69.2 µM; in test [7], 74.1 µM; in [8], 87.1 µM. Moreover, the IC50 in test [9] is 74.1 µM; in [10], 32.4 µM; in test [12], 77.6 µM. In [3], the LC50 is recorded as above -4. This compound gave a concentration for 50% growth inhibition (GI50) in [4] (Homo sapiens, NCI-60 panel) of 66.1 µM. In test [11], the TGI is on record as -4.01.

As for `CC(C)=CCN1C(=O)[C@@H]2CCCN2C(=O)[C@@H]1Cc1c[nH]c2ccccc12` (stereo in doubt; 5a), the “Log IC50” value in test [2], in [6], in [9] and in [10] was above -4 in each case. Moreover, in test [4], the GI50 is above 100 µM. The compound further yielded a TGI in test [11] above -4.

Turning to `O=C1[C@@H]2Cc3c([nH]c4ccccc34)[C@H](c3ccccc3)N2C(=O)[C@@H]2CCCN12`, the IC50 in [1] is 42.7 µM; in test [2], 36.3 µM; in test [5] it was 85.1 µM; in test [6], 63.1 µM; in test [7] it was above 100 µM; in [8], 51.3 µM. Also, the results for the 50% inhibitory concentration (IC50) in [9], in [10] and in [12] were 41.7 µM, 13.8 µM and 57.5 µM, respectively. This compound also registered an LC50 in test [3] above -4. This compound also showed a GI50 in test [4] (Homo sapiens, NCI-60 panel) of 47.9 µM. The compound further had a TGI in test [11] above -4.

With `O=C1[C@@H]2Cc3c([nH]c4ccccc34)[C@@H](c3ccccc3)N2C(=O)[C@@H]2CCCN12`, the IC50 in test [1] was 50.1 µM; in test [2], 49 µM; in [5], 63.1 µM; in [6] it was 52.5 µM; in test [7], 61.7 µM; in [8], 50.1 µM. In addition, the results for the IC50 in [9], in [10] and in [12] were 45.7 µM, 40.7 µM and 56.2 µM, respectively. The compound also had an LC50 in test [3] above -4. This compound also gave a GI50 in test [4] (Homo sapiens, NCI-60 panel) of 51.3 µM. This compound also registered a TGI in test [11] above -4.

With `CC(C)=C[C@H]1c2[nH]c3ccccc3c2C[C@H]2C(=O)N3CCC[C@H]3C(=O)N21` (stereo in doubt) [DEMETHOXYFUMITREMORGIN C], the “Log IC50” value was above -4 in [1]; above -4 in [2]; above -4 in test [5] (prostate cell); -4.03 in [6]; -4 in test [7]; above -4 in test [8]. The “Log IC50” value in [9] is -4.02; in [10], -4.16; in test [12] (ovarian carcinoma cell), above -4. In [4], the GI50 is 95.5 µM.
